Data as given in ChEMBL document CHEMBL5120972, “Small-Molecule Inhibitors of the MLL1 CXXC Domain, an Epigenetic Reader of DNA Methylation” (ACS Med Chem Lett, 2022).

What was measured:
[1] = biological target: Histone-lysine N-methyltransferase 2A (Homo sapiens, UniProt Q03164); experiment: Inhibition of GST-tagged human MLL1 (1147 to 1203 residues) expressed in Escherichia coli BL21 cells incubated for 30 mins by fluorescence polarization assay
In short: (§1)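 Competition fluorescence polarization assay. CXXC domain protein is held at 2× its own KD. All domains are expressed and purified by the same method. Standard deviations come from three separate measurements.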

[2] = biological target: Methylcytosine dioxygenase TET1 (Homo sapiens, UniProt Q8NFU7); experiment: Inhibition of GST-tagged human TET1 (583 to 633 residues) expressed in Escherichia coli BL21 cells incubated for 30 mins by fluorescence polarization assay; in short: as §1
[3] = biological target: Methylcytosine dioxygenase TET3 (Homo sapiens, UniProt O43151); experiment: Inhibition of GST-tagged human TET3 ([…] residues) expressed in Escherichia coli BL21 cell incubated for 30 mins by fluorescence polarization assay; in short: as §1
[4] = biological target: T1, Lysine-specific demethylase 2A (Homo sapiens, UniProt Q9Y2K7); experiment: Inhibition of GST-tagged human KDM2A (562 to 618 residues) expressed in Escherichia coli BL21 cells incubated for 30 mins by fluorescence polarization assay; in short: as §1
T1 sequence (Q9Y2K7 whole entry): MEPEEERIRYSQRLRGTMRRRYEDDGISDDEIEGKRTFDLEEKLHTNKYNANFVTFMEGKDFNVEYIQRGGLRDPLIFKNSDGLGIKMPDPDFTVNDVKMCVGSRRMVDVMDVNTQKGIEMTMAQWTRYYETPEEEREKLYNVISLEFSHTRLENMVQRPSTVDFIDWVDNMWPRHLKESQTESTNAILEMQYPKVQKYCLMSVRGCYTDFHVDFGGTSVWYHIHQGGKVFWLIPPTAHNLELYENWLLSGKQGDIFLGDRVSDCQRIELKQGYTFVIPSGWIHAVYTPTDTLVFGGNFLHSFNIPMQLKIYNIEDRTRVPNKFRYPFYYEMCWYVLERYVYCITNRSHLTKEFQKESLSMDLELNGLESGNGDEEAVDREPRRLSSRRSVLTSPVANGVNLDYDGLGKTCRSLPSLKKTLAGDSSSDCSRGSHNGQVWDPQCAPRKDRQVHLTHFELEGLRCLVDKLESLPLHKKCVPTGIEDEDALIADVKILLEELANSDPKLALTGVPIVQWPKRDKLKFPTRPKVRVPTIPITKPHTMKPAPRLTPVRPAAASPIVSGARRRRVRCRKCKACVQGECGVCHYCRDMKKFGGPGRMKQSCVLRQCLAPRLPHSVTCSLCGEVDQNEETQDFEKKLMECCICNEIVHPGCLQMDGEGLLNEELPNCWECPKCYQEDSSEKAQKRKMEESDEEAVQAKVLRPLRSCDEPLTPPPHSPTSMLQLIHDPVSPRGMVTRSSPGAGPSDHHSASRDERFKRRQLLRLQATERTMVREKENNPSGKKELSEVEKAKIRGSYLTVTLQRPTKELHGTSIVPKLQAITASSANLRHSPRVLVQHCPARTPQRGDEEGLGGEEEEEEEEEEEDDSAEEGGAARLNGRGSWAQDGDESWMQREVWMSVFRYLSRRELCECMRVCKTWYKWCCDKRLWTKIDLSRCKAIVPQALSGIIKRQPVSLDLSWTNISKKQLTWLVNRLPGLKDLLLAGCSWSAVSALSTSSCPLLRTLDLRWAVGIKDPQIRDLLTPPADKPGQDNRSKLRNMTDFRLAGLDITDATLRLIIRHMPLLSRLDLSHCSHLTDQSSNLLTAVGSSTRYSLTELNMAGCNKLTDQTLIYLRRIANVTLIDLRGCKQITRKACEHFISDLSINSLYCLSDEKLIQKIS

[5] = biological target: T2, F-box/LRR-repeat protein 19 (Homo sapiens, UniProt Q6PCT2); experiment: Inhibition of GST-tagged human FBXL19 (31 to 86 residues) expressed in Escherichia coli BL21 cells incubated for 30 mins by fluorescence polarization assay; in short: as §1
T2 sequence (Q6PCT2 whole entry): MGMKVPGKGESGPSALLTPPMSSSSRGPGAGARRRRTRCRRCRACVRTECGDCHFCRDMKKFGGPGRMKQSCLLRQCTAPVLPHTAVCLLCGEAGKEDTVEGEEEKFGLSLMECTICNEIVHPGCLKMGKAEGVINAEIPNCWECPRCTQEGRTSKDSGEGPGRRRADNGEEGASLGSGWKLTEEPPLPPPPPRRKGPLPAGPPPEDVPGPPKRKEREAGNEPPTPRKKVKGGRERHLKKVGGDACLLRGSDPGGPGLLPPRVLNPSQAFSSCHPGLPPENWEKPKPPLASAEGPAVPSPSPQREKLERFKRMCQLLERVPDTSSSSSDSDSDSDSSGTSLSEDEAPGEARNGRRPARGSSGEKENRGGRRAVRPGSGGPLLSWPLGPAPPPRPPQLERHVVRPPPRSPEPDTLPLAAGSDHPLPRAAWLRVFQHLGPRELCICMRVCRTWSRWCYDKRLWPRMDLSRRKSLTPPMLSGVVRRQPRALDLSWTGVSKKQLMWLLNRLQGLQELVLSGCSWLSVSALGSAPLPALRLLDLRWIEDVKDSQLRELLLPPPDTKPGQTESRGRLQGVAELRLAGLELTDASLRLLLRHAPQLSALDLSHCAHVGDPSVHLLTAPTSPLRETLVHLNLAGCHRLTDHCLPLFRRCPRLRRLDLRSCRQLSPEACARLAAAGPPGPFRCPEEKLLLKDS

[6] = biological target: T3, CXXC-type zinc finger protein 5 (Homo sapiens, UniProt Q7LFL8); experiment: Inhibition of GST-tagged human CXXC5 (255 to 305 residues) expressed in Escherichia coli BL21 cells incubated for 30 mins by fluorescence polarization assay; in short: as §1
T3 sequence (Q7LFL8 whole entry): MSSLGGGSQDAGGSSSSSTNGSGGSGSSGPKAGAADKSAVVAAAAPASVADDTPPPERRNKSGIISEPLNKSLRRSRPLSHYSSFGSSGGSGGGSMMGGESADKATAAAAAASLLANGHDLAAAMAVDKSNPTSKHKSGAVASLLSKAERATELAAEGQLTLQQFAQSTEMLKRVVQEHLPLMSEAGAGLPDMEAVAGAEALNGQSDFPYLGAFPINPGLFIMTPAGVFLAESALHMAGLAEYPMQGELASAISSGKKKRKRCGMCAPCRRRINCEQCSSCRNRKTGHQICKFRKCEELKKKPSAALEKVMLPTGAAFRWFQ

Chain of Histone-lysine N-methyltransferase 2A (Q03164 1-2718 limits assumed): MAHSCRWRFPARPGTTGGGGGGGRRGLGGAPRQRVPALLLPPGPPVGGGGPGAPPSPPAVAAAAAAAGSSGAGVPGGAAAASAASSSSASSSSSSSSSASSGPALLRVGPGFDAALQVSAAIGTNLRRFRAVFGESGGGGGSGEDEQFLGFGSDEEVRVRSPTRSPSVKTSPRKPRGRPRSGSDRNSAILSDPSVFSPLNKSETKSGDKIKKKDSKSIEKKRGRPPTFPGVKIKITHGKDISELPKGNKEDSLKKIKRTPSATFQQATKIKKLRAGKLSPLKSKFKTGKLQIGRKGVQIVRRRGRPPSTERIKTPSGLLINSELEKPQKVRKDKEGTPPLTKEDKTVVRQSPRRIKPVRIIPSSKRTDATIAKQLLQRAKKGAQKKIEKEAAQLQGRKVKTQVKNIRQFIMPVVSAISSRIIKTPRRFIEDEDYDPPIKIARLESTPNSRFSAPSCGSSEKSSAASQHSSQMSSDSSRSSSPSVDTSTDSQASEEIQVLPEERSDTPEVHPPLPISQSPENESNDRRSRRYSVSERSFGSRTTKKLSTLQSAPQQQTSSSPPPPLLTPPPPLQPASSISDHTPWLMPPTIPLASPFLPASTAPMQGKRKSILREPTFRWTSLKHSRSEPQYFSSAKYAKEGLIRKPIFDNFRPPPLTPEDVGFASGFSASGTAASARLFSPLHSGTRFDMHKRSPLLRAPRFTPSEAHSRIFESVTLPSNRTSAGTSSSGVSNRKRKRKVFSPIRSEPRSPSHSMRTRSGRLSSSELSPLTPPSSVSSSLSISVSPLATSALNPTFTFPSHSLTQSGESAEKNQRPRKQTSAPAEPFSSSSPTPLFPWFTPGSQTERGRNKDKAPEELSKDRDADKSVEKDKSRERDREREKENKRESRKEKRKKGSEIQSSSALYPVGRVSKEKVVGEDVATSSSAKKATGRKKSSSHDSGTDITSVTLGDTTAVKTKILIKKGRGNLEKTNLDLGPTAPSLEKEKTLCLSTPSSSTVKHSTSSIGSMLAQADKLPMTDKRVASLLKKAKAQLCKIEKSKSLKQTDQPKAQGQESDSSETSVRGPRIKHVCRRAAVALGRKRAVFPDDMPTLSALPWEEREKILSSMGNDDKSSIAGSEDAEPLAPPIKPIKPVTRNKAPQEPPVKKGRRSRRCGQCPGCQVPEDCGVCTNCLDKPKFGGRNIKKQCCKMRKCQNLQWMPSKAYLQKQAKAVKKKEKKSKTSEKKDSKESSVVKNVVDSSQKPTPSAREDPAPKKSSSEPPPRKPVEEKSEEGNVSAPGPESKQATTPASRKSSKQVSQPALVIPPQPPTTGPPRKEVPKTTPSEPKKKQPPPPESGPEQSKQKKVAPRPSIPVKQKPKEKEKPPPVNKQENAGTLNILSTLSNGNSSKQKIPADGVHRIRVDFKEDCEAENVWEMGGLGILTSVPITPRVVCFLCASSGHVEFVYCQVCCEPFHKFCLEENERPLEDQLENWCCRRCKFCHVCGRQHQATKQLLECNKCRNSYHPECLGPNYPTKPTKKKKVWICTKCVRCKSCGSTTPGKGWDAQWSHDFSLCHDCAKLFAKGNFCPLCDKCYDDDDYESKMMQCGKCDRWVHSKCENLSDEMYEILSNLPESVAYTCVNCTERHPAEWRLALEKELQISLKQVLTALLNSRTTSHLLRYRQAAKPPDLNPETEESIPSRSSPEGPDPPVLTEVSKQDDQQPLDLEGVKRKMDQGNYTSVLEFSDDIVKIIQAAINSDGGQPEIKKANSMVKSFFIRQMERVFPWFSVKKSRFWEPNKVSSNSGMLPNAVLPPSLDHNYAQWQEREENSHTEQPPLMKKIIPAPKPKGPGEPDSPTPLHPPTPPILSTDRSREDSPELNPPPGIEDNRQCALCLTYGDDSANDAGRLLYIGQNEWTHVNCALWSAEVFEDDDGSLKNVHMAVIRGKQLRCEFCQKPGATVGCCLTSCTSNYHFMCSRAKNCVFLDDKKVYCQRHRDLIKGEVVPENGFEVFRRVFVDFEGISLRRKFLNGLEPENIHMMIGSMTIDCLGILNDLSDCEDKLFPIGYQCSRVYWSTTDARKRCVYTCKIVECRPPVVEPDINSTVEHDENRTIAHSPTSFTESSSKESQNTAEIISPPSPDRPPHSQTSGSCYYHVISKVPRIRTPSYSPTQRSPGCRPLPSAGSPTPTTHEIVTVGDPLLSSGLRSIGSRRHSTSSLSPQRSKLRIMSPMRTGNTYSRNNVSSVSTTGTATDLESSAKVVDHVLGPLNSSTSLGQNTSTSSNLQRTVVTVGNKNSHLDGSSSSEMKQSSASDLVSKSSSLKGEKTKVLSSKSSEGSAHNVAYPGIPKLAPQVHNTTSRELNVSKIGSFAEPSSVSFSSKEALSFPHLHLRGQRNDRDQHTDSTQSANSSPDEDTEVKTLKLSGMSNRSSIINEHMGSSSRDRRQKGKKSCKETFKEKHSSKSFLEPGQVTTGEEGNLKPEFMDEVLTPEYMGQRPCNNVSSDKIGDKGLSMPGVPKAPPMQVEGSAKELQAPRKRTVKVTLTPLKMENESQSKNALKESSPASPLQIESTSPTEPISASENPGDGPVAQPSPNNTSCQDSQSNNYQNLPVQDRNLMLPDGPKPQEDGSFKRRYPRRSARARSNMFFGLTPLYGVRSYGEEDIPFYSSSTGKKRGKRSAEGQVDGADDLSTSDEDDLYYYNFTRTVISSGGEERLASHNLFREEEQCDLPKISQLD
Chain of Histone-lysine N-methyltransferase 2A (Q03164 2719-3969 limits assumed): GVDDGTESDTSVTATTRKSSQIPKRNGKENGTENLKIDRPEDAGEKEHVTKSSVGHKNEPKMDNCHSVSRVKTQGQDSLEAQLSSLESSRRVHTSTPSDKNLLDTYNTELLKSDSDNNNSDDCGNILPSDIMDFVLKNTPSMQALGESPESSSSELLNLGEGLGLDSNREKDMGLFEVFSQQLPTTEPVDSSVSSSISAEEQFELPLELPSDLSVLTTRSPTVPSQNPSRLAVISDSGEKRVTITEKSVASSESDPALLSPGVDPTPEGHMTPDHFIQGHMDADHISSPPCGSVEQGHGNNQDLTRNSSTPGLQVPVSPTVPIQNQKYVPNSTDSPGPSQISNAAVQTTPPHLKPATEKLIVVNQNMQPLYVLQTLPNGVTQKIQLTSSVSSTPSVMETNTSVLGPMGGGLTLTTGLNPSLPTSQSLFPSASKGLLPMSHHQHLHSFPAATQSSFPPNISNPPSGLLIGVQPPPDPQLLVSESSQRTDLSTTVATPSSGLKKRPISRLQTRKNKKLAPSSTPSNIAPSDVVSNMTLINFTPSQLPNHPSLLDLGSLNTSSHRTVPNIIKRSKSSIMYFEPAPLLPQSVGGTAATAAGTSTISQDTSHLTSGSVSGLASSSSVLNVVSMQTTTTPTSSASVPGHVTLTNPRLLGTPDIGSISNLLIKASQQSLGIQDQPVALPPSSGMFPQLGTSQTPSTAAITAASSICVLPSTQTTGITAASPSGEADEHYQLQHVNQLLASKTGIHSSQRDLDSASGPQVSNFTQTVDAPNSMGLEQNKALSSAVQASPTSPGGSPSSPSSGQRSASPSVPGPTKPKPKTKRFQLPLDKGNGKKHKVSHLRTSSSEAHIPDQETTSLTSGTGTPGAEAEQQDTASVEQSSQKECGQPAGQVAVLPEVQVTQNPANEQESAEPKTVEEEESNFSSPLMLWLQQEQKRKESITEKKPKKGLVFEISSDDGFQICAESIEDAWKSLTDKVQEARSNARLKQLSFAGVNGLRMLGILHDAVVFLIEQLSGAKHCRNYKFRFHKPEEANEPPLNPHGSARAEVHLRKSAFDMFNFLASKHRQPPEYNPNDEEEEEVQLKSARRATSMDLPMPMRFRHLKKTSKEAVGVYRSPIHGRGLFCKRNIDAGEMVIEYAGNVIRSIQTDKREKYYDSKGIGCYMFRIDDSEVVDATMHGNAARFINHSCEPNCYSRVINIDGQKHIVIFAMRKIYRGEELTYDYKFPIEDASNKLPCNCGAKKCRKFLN

C=CC(=O)N1CCC(C(=O)O)(c2ccc(OC)cc2)CC1
IC50 [1]: 43 µM
IC50 [2]: 81 µM
IC50 [3]: 30 µM
IC50 [4]: 30 µM
IC50 [5]: 17 µM
IC50 [6]: 47 µM

C=CC(=O)N1CCC(c2ccc(OC)cc2)(c2nnn[nH]2)CC1
IC50 [1]: 15 µM
IC50 [2]: 31 µM
IC50 [3]: 15.5 µM
IC50 [4]: 16.4 µM
IC50 [5]: 8.9 µM
IC50 [6]: 56 µM

C=CC(=O)N1CCC(C(=O)O)(c2ccc(OCC)cc2)CC1
IC50 [1]: 3.3 µM
IC50 [2]: 6.3 µM
IC50 [3]: 5.8 µM
IC50 [4]: 4.2 µM
IC50 [5]: 2.4 µM
IC50 [6]: 16.2 µM

C=CC(=O)N1CCC(C(=O)O)(c2ccc(Cl)cc2)CC1
IC50 [1]: 41 µM
IC50 [2]: 166 µM
IC50 [3]: 48 µM
IC50 [4]: 33 µM
IC50 [5]: 31 µM
IC50 [6]: 53 µM

C=CC(=O)N1CCC(C(=O)O)(c2ccccc2)CC1
IC50 [1]: 7.1 µM
IC50 [2]: 11.3 µM
IC50 [3]: 5.1 µM
IC50 [4]: 3.9 µM
IC50 [5]: 1.8 µM
IC50 [6]: 4.8 µM

C=CC(=O)N1CCC(C(=O)NS(=O)(=O)c2ccccc2)(c2ccccc2)CC1
IC50 [1]: 46 µM
IC50 [2]: 107 µM
IC50 [3]: 33 µM
IC50 [4]: 30 µM
IC50 [5]: 21.7 µM
IC50 [6]: 53 µM

C=CC(=O)N1CCC(c2ccccc2)(c2nnn[nH]2)CC1
IC50 [1]: 4.9 µM
IC50 [2]: 11 µM
IC50 [3]: 5.5 µM
IC50 [4]: 4.4 µM
IC50 [5]: 3.1 µM
IC50 [6]: 28 µM

C=CC(=O)N1CCC(c2ccc(OCC)cc2)(c2nnn[nH]2)CC1
IC50 [1]: 22 µM
IC50 [2]: 24 µM
IC50 [3]: 21 µM
IC50 [4]: 36 µM
IC50 [5]: 10.9 µM
IC50 [6]: 131 µM

C=CC(=O)N1CCC(c2cccc(OCC)c2)(c2nnn[nH]2)CC1
IC50 [1]: 7.7 µM
IC50 [2]: 10.7 µM
IC50 [3]: 7 µM
IC50 [4]: 7.4 µM
IC50 [5]: 2.6 µM
IC50 [6]: 40 µM
